Measurements as given in PMC12519076 (RSC Advances, 2025).
Like-named read-outs stand apart in the source and are kept apart here.

Assays:
[1] = following intraperitoneal administration; cited from earlier work
[2] = format: in vivo, mice; conditions: for Detection in the brain: oral administration; for Detection in plasma: mice sacrificed 12 h after food intake
Summary of the method: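 Male C57BL/6 mice, 7 weeks old, fed a high-fat diet with 1% w/w orange peel extract for 6 weeks, with 0.65% carnitine in drinking water. Tissues were homogenized under liquid nitrogen. Tissues, plasma (cardiac puncture, EDTA) and urine were extracted in methanol with 0.1% DMSO; taxifolin was the internal standard. Separation on a C30 column with a formic acid water/acetonitrile gradient; positive ESI, SRM. Values expressed as tissue–peel ratio.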

[3] = format: in vivo, mice; conditions: by number of metabolites identified
Summary of the method: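 Male C57BL/6 mice, from 7 weeks old, given high-fat chow containing 1% w/w orange peel extract for 6 weeks, with 0.65% carnitine in water. Methanol/0.1% DMSO extracts were run by UHPLC on a C30 column at 40 °C, 0.1% formic acid water/acetonitrile gradient 2–100% B, 0.2 mL min−1, with Q-Exactive Orbitrap detection. Metabolites were assigned to parent PMFs by key-ion patterns.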

[4] = tested on: spatial learning impairments induced by Aβ1-42; conditions: oral administration for four weeks; cited from earlier work
acetylcholinesterase = conditions: cortex and hippocampus; cited from earlier work

Detection in the brain [2] | Detection in plasma [2] | Detection in the testes ([2]; testes) | Detection in the kidney [2] | Detection in the liver [2] | SMILES | other results
– | – | – | – | – | COc1cc(-c2cc(=O)c3c(OC)c(OC)c(OC)c(OC)c3o2)ccc1O [4′-demethylnobiletin] | Detection in the brain [1]: detected in the brain
found | detected | detected | – | – | COc1ccc(-c2cc(=O)c3cc(OC)c(OC)c(OC)c3o2)cc1OC [PMF 1, 6,7,8,3′,4′-pentamethoxyflavone] | –
found | detected | not detected | – | detected | COc1ccc(-c2oc3c(OC)c(OC)c(OC)c(OC)c3c(=O)c2OC)cc1OC [PMF 5, 3,5,6,7,8,3′,4′-heptamethoxyflavone] | –
found | detected | not detected | detected | detected | COc1ccc(-c2cc(=O)c3c(OC)c(OC)c(OC)c(OC)c3o2)cc1 [PMF 6, tangeretin] | –
not detected | – | detected | detected | detected | COc1ccc(-c2cc(=O)c3c(O)c(OC)c(OC)c(OC)c3o2)cc1OC [PMF 8, 5-hydroxy-6,7,8,3′,4′-pentamethoxyflavone] | Feces-peel ratio relative to that of PMF 11 ([2]; feces): twice as high; Testes-to-peel ratio relative to the detected major PMFs 1 and 4 ([2]; testes): 10 to 14 times; Extent of metabolism among the 11 PMFs [3]: most extensively metabolized
not detected | – | – | – | detected | COc1ccc(-c2oc3c(OC)c(OC)cc(O)c3c(=O)c2OC)cc1OC [PMF 9, 5-hydroxy-3,7,8,3′,4′-pentamethoxyflavone] | –
found | – | – | – | detected | COc1ccc(-c2cc(=O)c3c(OC)c(OC)c(OC)cc3o2)cc1OC [PMF 10, sinensetin] | –
not detected | – | – | – | not detected | COc1ccc(-c2oc3c(OC)c(OC)c(OC)c(O)c3c(=O)c2OC)cc1OC [PMF 11, 5-hydroxy-3,6,7,8,3′,4′-hexamethoxyflavone] | –

SMILES | Detection in the brain [2] | Detection in plasma [2] | Detection in the testes ([2]; testes) | Detection in the kidney [2] | Detection in the liver [2] | other results
COc1ccc(-c2cc(=O)c3c(OC)c(OC)c(OC)c(OC)c3o2)cc1OC [PMF 3, nobiletin] | found | detected | not detected | detected | detected | Urine–peel ratio relative to other non-hydroxylated PMFs ([2]; urine): approximately two times higher; Extent of metabolism among the 11 PMFs [3]: most extensively metabolized; Effect on spatial learning impairments induced by Aβ1-42, Morris water maze test [4]: prevent spatial learning impairments; Acetylcholinesterase activity (acetylcholinesterase): enhanced
